Legend:
[1] = Cytotoxicity against wild type human Saos2 cells assessed as cell mortality at 0.1 to 5 ug/mL after 4 hrs by trypan blue staining-based flow cytometric analysis; conditions: saos-2, 4 h
Method in brief: (§1)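 Trypan blue exclusion read by flow cytometry. Cells exposed to voacamine at 0.1, 1.0 or 5.0 μg/mL (in DMSO; DMSO-only cultures as extra control) for 4 or 24 h, resuspended in ice-cold PBS, stained with trypan blue (final 0.8 μM) and analysed at once; % dead cells. Three independent experiments, mean ± SD.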

[2] = Cytotoxicity against doxorubicin-resistant human Saos2 cells assessed as cell mortality at 0.1 to 5 ug/mL after 4 hrs by trypan blue staining-based flow cytometric analysis; conditions: saos-2, 4 h; method in brief: as §1
[3] = Cytotoxicity against P-gp-deficient human Me30966 cells assessed as cell mortality at 0.1 to 5 ug/mL after 4 hrs by trypan blue staining-based flow cytometric analysis; assay type: ADME; method in brief: as §1
[4] = Cytotoxicity against wild type human Saos2 cells assessed as cell mortality at 5 ug/mL after 24 hrs by trypan blue staining-based flow cytometric analysis; conditions: saos-2, 24 h; method in brief: as §1
[5] = Cytotoxicity against doxorubicin-resistant human Saos2 cells assessed as cell mortality at 5 ug/mL after 24 hrs by trypan blue staining-based flow cytometric analysis; conditions: saos-2, 24 h; method in brief: as §1
[6] = Cytotoxicity against P-gp-deficient human Me30966 cells assessed as cell mortality at 5 ug/mL after 24 hrs by trypan blue staining-based flow cytometric analysis; assay type: ADME; method in brief: as §1
[7] = Cytotoxicity against human AG1522 cells assessed as cell mortality at 5 ug/mL after 24 hrs by trypan blue staining-based flow cytometric analysis; method in brief: as §1
[8] = Cytotoxicity against human AG1522 cells assessed as cell mortality at 0.1 to 5 ug/mL after 4 hrs by trypan blue staining-based flow cytometric analysis; method in brief: as §1
[9] = biological target: T1, ATP-dependent translocase ABCB1 (Homo sapiens, UniProt P08183); test: Inhibition of p-gp in doxorubicin-resistant human Saos2 cells assessed as increase in doxorubicin uptake at 1 ug/mL after 3 hrs by flow cytometric analysis; assay type: cell-based; conditions: saos-2, 3 h
T1 sequence (P08183 whole entry): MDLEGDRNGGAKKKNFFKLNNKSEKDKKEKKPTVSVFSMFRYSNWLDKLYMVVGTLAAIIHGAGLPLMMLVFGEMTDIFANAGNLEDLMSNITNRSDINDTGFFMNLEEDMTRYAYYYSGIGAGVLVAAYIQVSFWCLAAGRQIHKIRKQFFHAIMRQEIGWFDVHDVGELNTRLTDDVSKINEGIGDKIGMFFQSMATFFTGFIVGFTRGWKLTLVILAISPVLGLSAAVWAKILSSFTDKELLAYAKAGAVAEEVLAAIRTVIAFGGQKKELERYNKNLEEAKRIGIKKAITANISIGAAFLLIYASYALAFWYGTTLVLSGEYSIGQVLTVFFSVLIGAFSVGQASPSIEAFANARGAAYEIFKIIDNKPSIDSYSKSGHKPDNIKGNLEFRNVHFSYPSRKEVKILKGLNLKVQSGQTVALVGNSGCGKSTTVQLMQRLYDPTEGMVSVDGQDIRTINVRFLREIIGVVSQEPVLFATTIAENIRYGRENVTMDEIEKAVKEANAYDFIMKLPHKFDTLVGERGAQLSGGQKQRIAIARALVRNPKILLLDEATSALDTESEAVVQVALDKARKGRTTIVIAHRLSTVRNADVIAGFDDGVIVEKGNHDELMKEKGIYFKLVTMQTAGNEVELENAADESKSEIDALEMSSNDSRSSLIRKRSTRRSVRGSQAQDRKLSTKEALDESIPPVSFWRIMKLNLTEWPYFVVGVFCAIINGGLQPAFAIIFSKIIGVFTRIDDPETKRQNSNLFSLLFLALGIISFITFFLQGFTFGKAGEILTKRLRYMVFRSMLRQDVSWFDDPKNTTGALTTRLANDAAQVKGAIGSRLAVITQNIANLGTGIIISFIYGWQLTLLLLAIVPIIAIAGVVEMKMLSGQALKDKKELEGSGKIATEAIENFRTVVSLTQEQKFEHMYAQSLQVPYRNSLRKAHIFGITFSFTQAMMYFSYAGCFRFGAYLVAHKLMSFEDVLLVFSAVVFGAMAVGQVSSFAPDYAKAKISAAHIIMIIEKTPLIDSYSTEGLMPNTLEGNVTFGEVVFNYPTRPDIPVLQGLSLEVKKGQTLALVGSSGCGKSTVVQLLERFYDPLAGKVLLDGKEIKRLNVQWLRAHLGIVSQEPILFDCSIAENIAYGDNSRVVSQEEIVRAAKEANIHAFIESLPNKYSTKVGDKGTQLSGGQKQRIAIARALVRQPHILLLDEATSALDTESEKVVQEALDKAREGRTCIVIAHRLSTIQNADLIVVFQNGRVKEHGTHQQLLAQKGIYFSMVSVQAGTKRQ
Method in brief: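 Doxorubicin accumulation by flow cytometry. Osteosarcoma or melanoma cells exposed for 3 h to doxorubicin 1.0 μg/mL alone, with voacamine 1.0 μg/mL, or with cyclosporin A 5.0 μM (control). Cells detached with EDTA/trypsin (10^6 cells/mL), resuspended in ice-cold PBS, 488 nm excitation. Three independent experiments, mean ± SD.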

[10] = biological target: T1, ATP-dependent translocase ABCB1; test: Inhibition of p-gp in doxorubicin-resistant human Saos2 cells assessed as increase in intracellular doxorubicin retention at 1 ug/mL after 2 hrs by flow cytometric analysis; assay type: cell-based; conditions: saos-2, 2 h
Method in brief: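 Efflux by flow cytometry. Cells loaded 1 h with 1.0 μg/mL doxorubicin, washed in PBS, then reincubated 2 h at 37 °C in drug-free medium with or without voacamine (1.0 μg/mL) or cyclosporin A (5.0 μM). Detached, resuspended in ice-cold PBS, analysed for retained doxorubicin fluorescence. Three independent experiments, mean ± SD.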

[11] = biological target: T1, ATP-dependent translocase ABCB1; test: Inhibition of p-gp in doxorubicin-resistant human Saos2 cells assessed as intracellular doxorubicin distribution in nuclei at 1 ug/mL after 2 to 3 hrs by laser scanning confocal microscopic analysis; assay type: cell-based; conditions: saos-2
Method in brief: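 Living SAOS-2-DX cells, with SAOS-2-WT for reference, treated with doxorubicin alone or with voacamine or cyclosporin A as in the flow cytometry uptake/efflux protocol. Intracellular, including nuclear, doxorubicin fluorescence located by laser scanning confocal microscopy.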

[12] = Cytotoxicity against doxorubicin-resistant human Saos2 cells assessed as effect on cell survival up to 1 ug/mL after 72 hrs by MTT assay; assay type: cell-based; conditions: saos-2, 72 h
Method in brief: (§2)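 MTT survival assay. Cells seeded 24 h beforehand (1 × 10^4 SAOS-2-DX or 5 × 10^3 Me30966 per well). Voacamine 0.5 or 1.0 μg/mL given alone or 30 min before doxorubicin (Me30966: 0.1 or 0.5 μg/mL; SAOS-2-DX: 0.5 or 1.0 μg/mL). Read at 24 h for Me30966 and 72 h for SAOS-2-DX. Three independent experiments, mean ± SD.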

P-gp (ABCB1) = P-gp (ABCB1) (Homo sapiens, UniProt P08183); test: Inhibition of p-gp in doxorubicin-resistant human Saos2 cells assessed as potentiation of doxorubicin-induced cytotoxicity by measuring cell survival at 1 ug/mL pretreated for 30 mins followed by 0.5 ug/mL doxorubicin addition measured after 72 hrs by MTT assay relative to doxorubicin-treated cell; assay type: cell-based, SAOS-2; conditions: probe doxorubicin, read-out: Survival; method in brief: as §2
Sequence of P-gp (ABCB1) (P08183 whole entry): as above

[13] = biological target: T1, ATP-dependent translocase ABCB1; test: Inhibition of p-gp in doxorubicin-resistant human Saos2 cells assessed as potentiation of doxorubicin-induced cytotoxicity by measuring cell survival at 0.5 ug/mL pretreated for 30 mins followed by 0.5 ug/mL doxorubicin addition measured after 72 hrs by MTT assay relative to doxorubicin-treated cell; assay type: cell-based; conditions: saos-2, 72 h; method in brief: as §2
[14] = biological target: T1, ATP-dependent translocase ABCB1; test: Inhibition of p-gp in doxorubicin-resistant human Saos2 cells assessed as potentiation of doxorubicin-induced cytotoxicity by measuring cell survival at 0.5 ug/mL pretreated for 30 mins followed by 1 ug/mL doxorubicin addition measured after 72 hrs by MTT assay relative to doxorubicin-treated cell; assay type: cell-based; conditions: saos-2, 72 h; method in brief: as §2
[15] = biological target: T1, ATP-dependent translocase ABCB1; test: Inhibition of p-gp in doxorubicin-resistant human Saos2 cells assessed as potentiation of doxorubicin-induced cytotoxicity by measuring cell survival at 1 ug/mL pretreated for 30 mins followed by 1 ug/mL doxorubicin addition measured after 72 hrs by MTT assay relative to doxorubicin-treated cell; assay type: cell-based; conditions: saos-2, 72 h; method in brief: as §2
[16] = Cytotoxicity against P-gp-deficient human Me30966 cells assessed as effect on cell survival at 0.5 to 1 ug/mL pretreated for 30 mins followed by 1 ug/mL doxorubicin addition measured after 24 hrs by MTT assay relative to doxorubicin-treated cell; assay type: ADME, cell-based
[17] = Cytotoxicity against doxorubicin-resistant human Saos2 cells assessed as induction of morphological changes at 1 ug/mL by phase contrast microscopic analysis; assay type: cell-based; conditions: saos-2
Method in brief: (§3)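 Monolayers viewed by phase contrast microscopy against untreated controls. SAOS-2-DX given 1.0 μg/mL voacamine plus 1.0 μg/mL doxorubicin; Me30966 given 1.0 μg/mL voacamine plus 0.5 μg/mL doxorubicin.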

[18] = Cytotoxicity against P-gp-deficient human Me30966 cells assessed as induction of morphological changes at 1 ug/mL by phase contrast microscopic analysis; assay type: ADME, cell-based; method in brief: as §3
[19] = biological target: T1, ATP-dependent translocase ABCB1; test: Inhibition of p-gp in doxorubicin-resistant human Saos2 cells assessed as potentiation of 1 ug/mL doxorubicin-induced cytotoxicity by measuring induction of morphological changes at 1 ug/mL by phase contrast microscopic analysis; assay type: cell-based; conditions: saos-2; method in brief: as §3

## CC=C1CN(C)C2Cc3c([nH]c4ccccc34)C(c3cc4[nH]c5c(c4cc3OC)CCN3CC4CC(CC)C3C5(C(=O)OC)C4)CC1C2C(=O)OC (stereo not given) [VOACAMINE]
[1]
  Activity: Non-toxic
[2]
  Activity: Non-toxic
[3]
  Activity: Non-toxic
[4]
  Activity: Toxic
[5]
  Activity: Toxic
[6]
  Activity: Toxic
[7]
  Activity: Toxic
[8]
  Activity: Non-toxic
[9]
  inhibition (INH): Active
[10]
  inhibition (INH): Active
[11]
  inhibition (INH): Active
[12]
  Activity: Non-toxic
P-gp (ABCB1)
  viability at 72 h, 1 ug/mL: 50%
[13]
  inhibition (INH): Active
[14]
  inhibition (INH): Active
[15]
  inhibition (INH): Active
[16]
  Activity: Non-toxic
[17]
  Activity: Non-toxic
[18]
  Activity: Non-toxic
[19]
  inhibition (INH): Active

Source: ChEMBL document CHEMBL3259756 (J Nat Prod, 2014)
